# Assay outcomes (PubChem)
# RGS4 block = RGS4 inhibitors, primary screen, cell-based, HEK293 M3R inducible RGS4, calcium flux. Regulator of G-protein signaling 4 (Homo sapiens), P49798. AID 463165, 2010. Fluo-4 calcium flux; hits give high values; triggered by carbachol at its EC20. 310,000 tested, 0.45% active. B-score at 10 µM;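 active = B-score, a plate-corrected calcium signal, over three deviations above library mean, with baseline fluorescence within five deviations of library mean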;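 also: RGS4 expression induced by doxycycline in cells with stable M3 receptor; B-score is computed from the integrated fluorescence ratio over baseline after carbachol; higher B-score means a larger calcium signal and so more RGS4 inhibition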
# Target sequence (P49798 whole entry, looked up): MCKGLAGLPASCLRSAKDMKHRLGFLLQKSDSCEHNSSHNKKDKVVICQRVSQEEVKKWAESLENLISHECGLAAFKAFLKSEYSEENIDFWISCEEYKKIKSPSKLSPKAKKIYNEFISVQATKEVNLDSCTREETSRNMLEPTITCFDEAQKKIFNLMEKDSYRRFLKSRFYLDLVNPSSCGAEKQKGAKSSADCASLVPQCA
# MrgX1 antagonist = antagonists of human MrgX1 receptor, primary screen, HEK293 cells, Fluo-4 calcium flux; Mas-related G-protein coupled receptor member X1 (Homo sapiens), Q96LB2; BAM8-22 antagonism; hits give low values; B-score at 10 µM; 310,000 tested, 1.3% active; AID 588676, 2011;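 active = calcium-response B-score plate-corrected more than 3 library SD below zero, starting fluorescence within 5 deviations, no agonist response on first addition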;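 also: peak minus trough fluorescence over baseline after final BAM8-22 challenge near maximal dose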
# MrgX1 allo act = positive allosteric modulators of MrgX1, primary screen, HEK293 cells, Fluo-4 calcium flux; Mas-related G-protein coupled receptor member X1 (Homo sapiens), Q96LB2; FDSS; hits give high values; B-score at 10 µM; 310,000 tested, 0.63% active; AID 588675, 2011;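 active = plate-corrected calcium response at least 3 library SD above typical, normal starting fluorescence, not activating the receptor alone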;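 also: compound read alongside a low EC10 to EC30 dose of BAM8-22 agonist; peak minus trough fluorescence over baseline measured at the second addition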
# RGS4 act = RGS4 potentiators or activators, primary screen, cell-based, HEK293 M3R inducible RGS4, calcium flux | B-score at 10 µM | carbachol calcium flux Fluo4; hits give low values | AID 463111, 2010 | 310,000 tested, 0.92% active;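 active = B-score of the integrated calcium signal more than 4 SD below the library mean, with starting fluorescence not abnormally high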;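 also: negative B-score means reduced calcium response which marks RGS4 activation or potentiation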
#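 System: HEK293 FlpIn-TREx cells, stable M3R, doxycycline-inducible RGS4. Timing: overnight RGS4 induction, 30 min dye load 37 °C, 20 min compound RT. Also added: carbachol, ECmax concentration. Measured by: Fluo4 fluorescence kinetic imaging of calcium. Evaluation: integrated calcium ratio converted to B score.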
# MrgX1 ag = agonists of human MrgX1 receptor, primary screen, HEK293 cells, Fluo-4 calcium flux | B-score at 10 µM | 310,000 tested, 0.44% active | Fluo-4 calcium fluorescence, agonist mode; hits give high values;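 active = calcium response B-score plate-corrected fluorescence ratio at least 3 library SD, with starting fluorescence B-score inside 5 SD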
#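 Test system: HEK293 cells stably expressing human MrgX1 receptor; Input: fifteen thousand cells per well; Dosing: compound delivered in addition one of three; Schedule: overnight seeding, then 1 h dark dye loading; Technique: Fluo-4 NW calcium fluorescence; Measure: B-scored fluorescence response ratio; Controls: positive and negative controls per plate.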
# MrgX1 ant reconf = MrgX1 receptor antagonists, duplicate retest, confirmation, HEK293 cells, Fluo-4 calcium flux. remaining BAM8-22 calcium response % of control (hits give low values), % at 10 µM. shares compounds with MrgX1 antagonist. BAM8-22 calcium flux; hits give low values. 2,300 tested, 19% active;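 active = remaining agonist calcium response no higher than 100% minus 3 SD of agonist-only control wells, with starting fluorescence near control levels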;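 also: agonist BAM8-22 given at a near maximal EC90 to ECmax level; peak minus minimum fluorescence divided by baseline after agonist addition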
# HEK293 Ca flux = nonspecific calcium signal in parental HEK293, confirmation, counter-screen for MrgX1 antagonist project, parental HEK293 cells, Fluo-4 calcium flux. shares compounds with MrgX1 antagonist. fluorescence ratio F(max-min)/F0 at 10 µM. Fluo-4 calcium fluorescence, FDSS. 4,000 tested, 2% active;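 active = duplicate-averaged calcium fluorescence ratio at least three times the standard deviation of buffer wells, a nonspecific response in parental cells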
# HEK293 Ca counter = calcium response in parental HEK293 cells, primary screen, counter-screen for MrgX1 allosteric activator project, cell-based, Fluo-4 calcium flux, duplicate | shares compounds with MrgX1 antagonist | Fluo-4 fluorescence ratio; hits give high values | fluorescence ratio F(max-min)/F0 at 10 µM | 4,000 tested, 0.4% active | AID 624114, 2012;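 active = calcium fluorescence ratio, averaged over duplicates, at least 3 SD of the buffer-well ratio, meaning a nonspecific response in receptor-free cells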;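 also: untransfected parental HEK293 lacking MrgX1 used as counterscreen for MrgX1 allosteric activators; fluorescence change taken during the second addition on a kinetic imager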
# HEK293 Ca cntr2 = calcium response in parental HEK293 cells, primary screen, counter-screen for MrgX1 agonist project, cell-based, Fluo-4 calcium flux, duplicate, agonist mode | shares compounds with MrgX1 antagonist | Fluo-4 calcium fluorescence (FDSS); hits give high values | fluorescence ratio F(max-min)/F0 at 10 µM | 4,000 tested, 8.7% active | AID 624115, 2012;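 active = calcium fluorescence ratio at least three times the spread of buffer wells, meaning a non-specific response in parental cells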
# Numbers without * were called inactive; i = inactive; x = no result shown. The list is not random: actives were taken first. Their share in the collection is about 3.5%.
SMILES,RGS4 block,MrgX1 antagonist,MrgX1 allo act,RGS4 act,MrgX1 ag,MrgX1 ant reconf,HEK293 Ca flux,HEK293 Ca counter,HEK293 Ca cntr2
S=C(NCc1ccncc1)Nc1ccc(Br)cc1Cl,i,-6.3*,i,i,i,68%*,i,i,i
CCCn1c(-c2nonc2N)nc2ccccc21,i,-8.3*,i,i,i,i,i,i,i
Cc1[nH]c2ccccc2c1SCCN,i,-7.5*,i,i,i,i,i,i,i
O=C(CC1C(=O)NCCN1Cc1ccc(F)cc1)NCCN1CCCc2ccccc21 (stereo not given),i,i,i,i,i,x,x,x,x
COc1cc(C(=O)NCC(=O)OCc2ccccc2Cl)cc(OC)c1OC,i,i,i,i,i,x,x,x,x
COc1ccccc1C(=O)Nc1ccnn1C1CCN(C(=O)c2ccoc2)CC1,i,-6*,i,i,i,i,i,i,i
CC(C)OC(=O)CSc1nc(-c2ccc(F)cc2)nc2ccc(F)cc12,i,-10*,i,i,i,i,i,i,i
Nc1nonc1-c1nc2ccccc2n1CC(=O)O,i,i,i,i,i,x,x,x,x
Cc1ncoc1C(=O)N1CCCC(C(=O)c2ccc(Oc3ccccc3)cc2)C1 (stereo not given),i,i,i,i,i,x,x,x,x
CCN(C(=O)COC(=O)c1cc(-c2ccccc2)nc2ccc(Br)cc12)C1CCS(=O)(=O)C1 (stereo not given),i,i,i,i,i,x,x,x,x
CCCN(C(=O)c1ccco1)c1nnc(-c2ccccc2C)s1,i,i,i,i,i,x,x,x,x
O=C(NCC(c1ccco1)N1CCN(c2ccccc2)CC1)c1ccc2c(c1)OCO2 (stereo not given),i,i,i,i,i,x,x,x,x
